Measurements reported in ChEMBL document CHEMBL4130629 (J Med Chem, 2018).
pEC50, pIC50, pKd: −log10 of the molar value. In brackets after ≈: the same amount, converted by molar mass.

Experiments:
[1] = tested on: Human immunodeficiency virus 1; test: Antiviral activity against ENV pseudotyped CCR5-tropic HIV1 […] infected in human HeLa67 cells after 3 days by luciferase reporter gene assay; assay type: functional, organism-based; settings: Human immunodeficiency virus 1, HeLa67, 72 h
Method in brief: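 Single-cycle infection with env-deleted, luciferase-reporter HIV-1 pseudotyped with the JRFL (CCR5) envelope, supplied by transfection; viral titers normalized by luminescence without compound. HeLa 67 cells were infected in the presence of compounds given as 3-fold serial dilutions made from 30 mM DMSO stocks.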

[2] = AUC in beagle dog at 5 mg/kg, po; assay type: ADME, organism-based, Canis lupus familiaris; settings: in vivo
Method in brief: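 Crossover study in three male beagle dogs (12 ± 0.4 kg) with a one-week washout between routes; dosed in PEG-400/ethanol (90/10) with pH adjusted by 0.1 N NaOH. After an overnight fast, 5 mg/kg was given by oral gavage. Serial blood was drawn before dosing and at 15–1440 min.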

[3] = tested on: Human immunodeficiency virus 1; test: Antiviral activity against HIV1 infected in patients assessed as reduction in maxmum viral RNA by measuring log10 viral copies at 1800 mg, bid measured at day 8; assay type: functional
[4] = tested on: Human immunodeficiency virus 1; test: Antiviral activity against HIV1 infected in patients assessed as reduction in plasma viral load by measuring log10 viral copies at 1800 mg, bid measured at day 8; assay type: functional
[5] = tested on: Human immunodeficiency virus 1; test: Selectivity ratio of EC50 for ENV pseudotyped CCR5-tropic HIV1 […] in presence of 40%human serum to EC50 for ENV pseudotyped CCR5-tropic HIV1 […] in absence of 40%human serum; assay type: functional
Method in brief: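 Single-cycle assay: env-deleted HIV-1 firefly-luciferase reporter virus pseudotyped by transfection with the JRFL (CCR5-tropic) envelope; HeLa 67 cells infected with compound (DMSO stocks, 3-fold serial dilutions). Luciferase read 3 days post-infection.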

MT2 = test: Cytotoxicity against human MT2 cells assessed as decrease in cell viability after 3 days […]; assay type: functional; settings: MT2, 72 h
[6] = AUC in cynomolgus monkey at 5 mg/kg, po administered via gavage; assay type: ADME, organism-based, Macaca fascicularis; settings: in vivo
Method in brief: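 Crossover study in three male cynomolgus monkeys (10 ± 0.8 kg) with a one-week washout between routes; dosed in PEG-400/ethanol (90/10) with pH adjusted by 0.1 N NaOH. After an overnight fast, 5 mg/kg was given by oral gavage. Serial blood was drawn before dosing and at 15–1440 min.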

[7] = molecular target: Envelope glycoprotein gp160 (Human immunodeficiency virus 1) (UniProt Q6QLK5); test: Binding affinity to HIV-1 JRFL gp120 assessed as half life for dissociation
[8] = AUC in Sprague-Dawley rat at 5 mg/kg, po after 24 hrs; assay type: ADME, organism-based; parameters: time < 24 hr, dose 5 mg/kg, route oral; settings: in vivo
Method in brief: (§1)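 Male Sprague-Dawley rats (300−350 g) with jugular vein and/or bile duct cannulas, n = 3 per route; dosed as a solution in PEG-400/ethanol (90/10). The iv dose was 1 mg/kg given as a 0.5 min bolus, with jugular blood sampled from 2 to 1440 min. The po dose was 5 mg/kg after an overnight fast, sampled from 15 to 1440 min. Plasma was taken from EDTA blood.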

[9] = molecular target: Envelope glycoprotein gp160 (Human immunodeficiency virus 1, UniProt Q6QLK5); test: Inhibition of [3H]BMS-488043 binding to HIV-1 JRFL gp120 after 1 hr by scintillation counting method
[10] = tested on: Human immunodeficiency virus 1; test: Antiviral activity against HIV1 infected in patients assessed as reduction in maxmum viral RNA by measuring log10 viral copies at 800 mg, bid measured at day 8; assay type: functional
[11] = Half life in human liver microsomes; assay type: ADME, microsome
[12] = tested on: Human immunodeficiency virus 1; test: Antiviral activity against HIV1 infected in patients assessed as reduction in plasma viral load by measuring log10 viral copies at 800 mg, bid measured at day 8 (reference value: 0.02 log10 copies/ml); assay type: functional
[13] = Protein binding in human plasma; assay type: ADME, cell-free; settings: read-out: PPB (converted)
[14] = tested on: Human immunodeficiency virus 1; test: Antiviral activity against recombinant pseudotyped HIV1 subtype A infected in human U87 cells expressing CD4/CCR5/CXCR4 by luciferase reporter gene assay; assay type: functional, organism-based; settings: Human immunodeficiency virus 1, subtype A, U-87 MG
[15] = tested on: Human immunodeficiency virus 1; test: Antiviral activity against recombinant pseudotyped HIV1 subtype C infected in human U87 cells expressing CD4/CCR5/CXCR4 by luciferase reporter gene assay; assay type: functional, organism-based; settings: Human immunodeficiency virus 1, subtype C, U-87 MG
[16] = Permeability in human Caco2 cells; assay type: ADME, cell-based; settings: Caco-2, read-out: permeability
[17] = Drug uptake in Sprague-Dawley rat plasma assessed as BMS-626529 level at 200 mg/kg, po after 3 hrs; assay type: ADME, organism-based; settings: in vivo
[18] = Aqueous solubility of the compound at pH 1; assay type: physicochemical; settings: buffer
Method in brief: (§2)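 Crystalline solid sample; aqueous solubility measured in buffers at the stated pH.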

Rattus norvegicus = test: Oral bioavailability in Sprague-Dawley rat assessed as BMS-626529 formation at 5 mg/kg; assay type: ADME, organism-based; settings: in vivo
[19] = Drug uptake in Sprague-Dawley rat plasma assessed as BMS-626529 level at <= 25 mg/kg, po after 3 hrs; assay type: ADME, organism-based; settings: in vivo
Method in brief: (§3)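 Rats were dosed orally with parent (solution in PEG-400/EtOH/0.1 N NaOH at ≤25 mg/kg; suspension at 200 mg/kg) or with prodrug as an aqueous solution. Plasma AUC of the parent drug was compared between the two.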

[20] = tested on: Human immunodeficiency virus 1; test: Antiviral activity against recombinant pseudotyped HIV1 subtype B infected in human U87 cells expressing CD4/CCR5/CXCR4 by luciferase reporter gene assay; assay type: functional, organism-based; settings: Human immunodeficiency virus 1, subtype B, U-87 MG
Cynomolgus monkey = test: Oral bioavailability in cynomolgus monkey assessed as BMS-626529 formation at 5 mg/kg administered via gavage; assay type: ADME, organism-based, Macaca fascicularis; settings: in vivo
[21] = Aqueous solubility of the compound at pH 10; assay type: physicochemical; settings: buffer; method in brief: as §2
Canis familiaris [22] = test: Oral bioavailability in beagle dog assessed as BMS-626529 formation at 5 mg/kg; assay type: ADME, organism-based, Canis lupus familiaris; settings: in vivo
[23] = Half life in Sprague-Dawley rat at 1 mg/kg, iv; assay type: ADME, organism-based; settings: in vivo
[24] = Oral bioavailability in Sprague-Dawley rat at 5 mg/kg; assay type: ADME, organism-based; settings: in vivo; method in brief: as §1
[25] = Metabolic stability in rat liver microsomes assessed as parent compound remaining after 10 mins; assay type: ADME, microsome; settings: read-out: Stability
Method in brief: (§4)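 Compound at 3 μM was incubated with human or rat liver microsomes, and the percentage of parent compound remaining was measured after 10 min.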

[26] = Metabolic stability in human liver microsomes assessed as parent compound remaining after 10 mins; assay type: ADME, microsome; settings: read-out: Stability; method in brief: as §4
[27] = Volume of distribution at steady state in Sprague-Dawley rat at 1 mg/kg, iv; assay type: ADME, organism-based; settings: in vivo, read-out: Vdss; method in brief: as §1
Cytochrome P450 3A4 = Cytochrome P450 3A4 (Homo sapiens, UniProt P08684); test: Inhibition of CYP3A4 (unknown origin); assay type: ADME
[28] = Prodrug activation in Sprague-Dawley rat plasma assessed as BMS-626529 formation at 200 mg/kg, po after 3 hrs; assay type: organism-based; settings: in vivo; method in brief: as §3
[29] = Prodrug activation in Sprague-Dawley rat plasma assessed as BMS-626529 formation at <= 25 mg/kg, po after 3 hrs; assay type: organism-based; settings: in vivo; method in brief: as §3
[30] = Stability of the compound under acidic condition at 37 degC after 24 hrs; assay type: physicochemical
Method in brief: (§5)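 Aqueous solubility was measured across pH 1.5–8.2 at room temperature. Solution stability under acidic and neutral conditions, and solid-state stability, were followed for at least 24 h at 37 °C.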

[31] = molecular target: T1, Alkaline phosphatase, placental type (Homo sapiens, UniProt P05187); test: Prodrug activation assessed as human placental alkaline phosphatase mediated BMS-626529 formation; settings: isolated protein
[32] = Stability of the compound under neutral condition at 37 degC after 24 hrs; assay type: physicochemical; method in brief: as §5
Canis familiaris [33] = test: Toxicity in beagle dog assessed as rapid emesis at 250 mg/kg, po qd; assay type: organism-based, Canis lupus familiaris; settings: in vivo
[34] = Stability of the compound in solid state at 37 degC after 24 hrs; assay type: physicochemical; method in brief: as §5
[35] = Prodrug activation in beagle dog plasma assessed as BMS-626529 formation 125 mg/kg, po bid; assay type: organism-based, Canis lupus familiaris; settings: in vivo
[36] = Prodrug activation in beagle dog plasma assessed as BMS-626529 formation 46 mg/kg, po bid; assay type: organism-based, Canis lupus familiaris; settings: in vivo
[37] = molecular target: T1, Alkaline phosphatase, placental type; test: Prodrug activation in human hepatocytes assessed as BMS-626529 formation; assay type: cell-based
Homo sapiens = test: Prodrug activation in normal healthy human assessed as BMS-626529 formation at 100 to 1000 mg dosed as standard capsule formulation; assay type: organism-based; settings: in vivo, po
Method in brief: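 Single ascending dose phase 1 trial in normal healthy volunteers: prodrug given as a standard capsule at 100, 200, 400, 600, 800 and 1000 mg. Plasma exposure of the parent drug was measured.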

[38] = Aqueous solubility of the compound at pH 1.5 to 8.2; assay type: physicochemical; settings: buffer; method in brief: as §5

Sequence of Envelope glycoprotein gp160 (Human immunodeficiency virus 1) (Q6QLK5 1-814): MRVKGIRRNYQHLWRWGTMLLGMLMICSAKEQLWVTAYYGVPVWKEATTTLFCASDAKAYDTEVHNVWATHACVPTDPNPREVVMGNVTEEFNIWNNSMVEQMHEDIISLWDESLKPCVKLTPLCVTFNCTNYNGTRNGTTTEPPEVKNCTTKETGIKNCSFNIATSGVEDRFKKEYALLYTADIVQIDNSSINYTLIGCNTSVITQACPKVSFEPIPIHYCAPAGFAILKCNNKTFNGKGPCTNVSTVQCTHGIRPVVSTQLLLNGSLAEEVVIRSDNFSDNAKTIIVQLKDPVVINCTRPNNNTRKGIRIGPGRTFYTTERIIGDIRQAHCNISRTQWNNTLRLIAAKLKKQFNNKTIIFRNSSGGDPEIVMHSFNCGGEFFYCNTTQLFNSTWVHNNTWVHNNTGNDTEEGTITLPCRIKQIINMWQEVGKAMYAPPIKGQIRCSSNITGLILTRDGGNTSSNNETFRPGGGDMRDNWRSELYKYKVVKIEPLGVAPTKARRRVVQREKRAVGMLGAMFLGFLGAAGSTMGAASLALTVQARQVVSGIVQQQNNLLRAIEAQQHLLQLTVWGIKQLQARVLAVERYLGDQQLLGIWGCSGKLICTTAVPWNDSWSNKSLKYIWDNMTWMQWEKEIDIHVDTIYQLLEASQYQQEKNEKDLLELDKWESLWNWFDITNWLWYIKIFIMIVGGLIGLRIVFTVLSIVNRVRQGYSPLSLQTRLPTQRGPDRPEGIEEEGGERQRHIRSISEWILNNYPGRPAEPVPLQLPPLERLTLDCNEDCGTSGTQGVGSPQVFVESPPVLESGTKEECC
T1 sequence (P05187 whole entry): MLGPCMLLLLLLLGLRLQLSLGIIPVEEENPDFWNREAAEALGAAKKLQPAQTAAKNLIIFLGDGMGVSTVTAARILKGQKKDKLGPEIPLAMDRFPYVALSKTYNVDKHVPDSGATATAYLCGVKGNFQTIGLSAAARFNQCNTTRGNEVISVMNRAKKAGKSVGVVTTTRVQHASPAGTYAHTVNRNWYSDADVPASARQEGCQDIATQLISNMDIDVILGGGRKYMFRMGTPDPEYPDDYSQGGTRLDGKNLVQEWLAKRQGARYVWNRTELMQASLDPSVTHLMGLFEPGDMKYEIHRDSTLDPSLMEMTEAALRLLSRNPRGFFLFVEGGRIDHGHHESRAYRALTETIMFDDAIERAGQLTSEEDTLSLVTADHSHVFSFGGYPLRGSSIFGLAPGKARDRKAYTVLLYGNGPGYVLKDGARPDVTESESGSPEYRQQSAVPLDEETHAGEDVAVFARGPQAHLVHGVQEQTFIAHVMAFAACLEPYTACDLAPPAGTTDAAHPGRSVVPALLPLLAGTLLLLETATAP
Sequence of Envelope glycoprotein gp160 (Q6QLK5 whole entry): as the sequence (Q6QLK5 1-814) above
Sequence of Cytochrome P450 3A4 (P08684 whole entry): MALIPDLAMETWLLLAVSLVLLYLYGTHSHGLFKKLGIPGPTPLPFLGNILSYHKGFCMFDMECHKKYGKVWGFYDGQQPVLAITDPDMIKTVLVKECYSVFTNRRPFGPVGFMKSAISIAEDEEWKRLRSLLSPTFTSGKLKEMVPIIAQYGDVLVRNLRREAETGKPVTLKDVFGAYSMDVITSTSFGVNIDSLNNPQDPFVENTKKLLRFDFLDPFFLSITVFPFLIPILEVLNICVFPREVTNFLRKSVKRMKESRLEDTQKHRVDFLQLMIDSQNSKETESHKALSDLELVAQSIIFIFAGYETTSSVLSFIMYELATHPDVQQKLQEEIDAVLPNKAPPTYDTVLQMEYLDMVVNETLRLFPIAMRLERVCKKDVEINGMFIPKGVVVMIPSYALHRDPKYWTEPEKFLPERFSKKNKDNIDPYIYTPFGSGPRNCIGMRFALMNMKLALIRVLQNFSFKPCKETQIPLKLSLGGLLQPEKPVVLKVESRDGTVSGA

With `COc1ncc(OC)c2c(C(=O)C(=O)N3CCN(C(=O)c4ccccc4)CC3)c[nH]c12` the pEC50 [1] was 9.06, the AUC [2] was 43 µM·h and the “log(activity)” value [3] was 1.32 /ml. For the same molecule, the “log(activity)” value [4] was 0.96 /ml, the “Ratio EC50” value [5] was 1.9 - 3.7 and the CC50 (MT2) was over 300000 nM. It also gave an AUC [6] of 28 µM·h, a T1/2 [7] of 0.717 h and an AUC at 24 h [8] of 15 µM·h. For the same molecule, the pKd [9] was 7.72, the “log(activity)” value [10] was 1.5 /ml and the half-life [11] was over 1.67 h. For the same molecule, the “log(activity)” value [12] was 0.72 /ml and the fraction unbound [13] was 0.05.

Molecule `COc1cnc(-n2cnc(C)n2)c2[nH]cc(C(=O)C(=O)N3CCN(C(=O)c4ccccc4)CC3)c12` has a pIC50 [14] of 7.06, a pIC50 [15] of 8.15 and a Papp [16] of 18.2 ×10⁻⁶ cm/s. The AUC [2] was 61 µM·h, the Drug uptake [17] was “Active” and the solubility [18] was 50 µg/mL (≈ 106 µM). It also gave a bioavailability (Rattus norvegicus) of 80 to 122%, a CC50 (MT2) of over 300000 nM and a T1/2 [7] of 7.63 h. The Drug uptake [19] was “Active”, the AUC at 24 h [8] was 111 µM·h and the pIC50 [20] was 8.34. It also gave a bioavailability (Cynomolgus monkey) of 80 to 122%, a solubility [21] of 70 µg/mL (≈ 148 µM) and a bioavailability (Canis familiaris [22]) of 80 to 122%.

`COc1cnc(-n2cncn2)c2[nH]cc(C(=O)C(=O)N3CCN(C(=O)c4ccccc4)CC3)c12` showed a half-life [23] of 2.6 h, a pEC50 [1] of 10.05 and a Papp [16] of 14.6 ×10⁻⁶ cm/s. It also gave a bioavailability [24] of 90%, a CC50 (MT2) of over 300000 nM and a remaining at 10 min [25] of 97%. The remaining at 10 min [26] was 83%, the AUC at 24 h [8] was 48.7 µM·h and the Vd [27] was 0.4 L/kg. The pIC50 (Cytochrome P450 3A4) was 6.00.

With `COc1cnc(-n2cnc(C)n2)c2c1c(C(=O)C(=O)N1CCN(C(=O)c3ccccc3)CC1)cn2COP(=O)(O)O.NC(CO)(CO)CO` [FOSTEMSAVIR TROMETHAMINE] the Drug metabolism [28] was “Metabolite_Detected”, the Drug metabolism [29] was “Metabolite_Detected” and the Stability [30] was “Stable”. The Drug metabolism [31] was “Metabolite_Detected”, the Stability [32] was “Stable” and the Activity (Canis familiaris [33]) was “Toxic”. The Stability [34] was “Stable”, the Drug metabolism [35] was “Metabolite_Detected” and the Drug metabolism [36] was “Metabolite_Detected”. The Drug metabolism [37] was “Metabolite_Detected”, the Drug metabolism (Homo sapiens) was “Dose-dependent effect” and the solubility [38] was over 11000 µg/mL.
